Data on 21 compounds can be found in ChEMBL document CHEMBL3877261, “New azepino[4,3-b]indole derivatives as nanomolar selective inhibitors of human butyrylcholinesterase showing protective effects against NMDA-induced neurotoxicity” (Eur J Med Chem, 2017).

The source made the active and inactive calls. The calls are words filed in the database; no cut-off is given here. Bounds are passed on as bounds.

The target of data set [1] is T1, Cholinesterase (Equus caballus, UniProt P81908). Nature of the data set: Inhibition of horse serum BChE pretreated for 20 mins followed by butyrylthiocholine iodide substrate addition measured for 5 mins by Ellman's method. Background: DTNB colorimetry detects thiols as they appear.
T1 sequence (P81908 whole entry): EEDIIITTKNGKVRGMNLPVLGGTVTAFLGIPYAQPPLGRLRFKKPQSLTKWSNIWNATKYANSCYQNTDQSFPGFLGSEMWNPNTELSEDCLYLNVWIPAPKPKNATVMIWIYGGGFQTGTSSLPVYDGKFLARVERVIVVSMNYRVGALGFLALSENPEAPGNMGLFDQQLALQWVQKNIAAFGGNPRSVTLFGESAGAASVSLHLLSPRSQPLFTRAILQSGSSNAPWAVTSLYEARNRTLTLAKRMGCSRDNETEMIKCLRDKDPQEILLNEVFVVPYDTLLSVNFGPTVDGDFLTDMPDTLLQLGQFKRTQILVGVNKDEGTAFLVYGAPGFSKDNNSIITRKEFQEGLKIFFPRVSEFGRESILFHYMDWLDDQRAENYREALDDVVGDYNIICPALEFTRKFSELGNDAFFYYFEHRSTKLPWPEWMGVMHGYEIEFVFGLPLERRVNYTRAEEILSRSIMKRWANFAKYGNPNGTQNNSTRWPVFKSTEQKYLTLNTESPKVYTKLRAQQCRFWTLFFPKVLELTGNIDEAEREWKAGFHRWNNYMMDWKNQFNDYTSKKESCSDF
The target of data set [2] is Acetylcholinesterase (Electrophorus electricus, UniProt O42275). Nature of the data set: Inhibition of electric eel AChE pretreated for 20 mins followed by acetylthiocholine iodide substrate addition measured for 5 mins by Ellman's method.
Chain of Acetylcholinesterase (Electrophorus electricus, UniProt O42275) (O42275 whole entry): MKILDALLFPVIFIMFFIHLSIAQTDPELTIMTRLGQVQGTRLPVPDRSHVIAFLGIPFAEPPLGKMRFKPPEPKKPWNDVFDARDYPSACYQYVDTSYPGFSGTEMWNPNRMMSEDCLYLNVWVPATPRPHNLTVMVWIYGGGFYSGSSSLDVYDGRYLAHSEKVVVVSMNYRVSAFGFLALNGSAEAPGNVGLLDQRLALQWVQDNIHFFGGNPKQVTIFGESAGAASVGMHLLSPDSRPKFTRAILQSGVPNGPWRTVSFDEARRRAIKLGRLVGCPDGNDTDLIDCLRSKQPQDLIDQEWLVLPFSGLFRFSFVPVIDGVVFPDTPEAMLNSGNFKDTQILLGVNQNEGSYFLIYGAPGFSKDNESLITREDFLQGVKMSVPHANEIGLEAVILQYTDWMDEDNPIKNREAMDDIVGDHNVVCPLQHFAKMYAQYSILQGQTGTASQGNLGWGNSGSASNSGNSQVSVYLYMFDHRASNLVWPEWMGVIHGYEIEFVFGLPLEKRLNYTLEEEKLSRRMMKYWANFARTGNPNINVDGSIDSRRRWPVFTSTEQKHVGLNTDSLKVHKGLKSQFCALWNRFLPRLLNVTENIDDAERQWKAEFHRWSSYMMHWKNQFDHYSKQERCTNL
A short description of data set [3]: Neurotoxicity against human U87 cells assessed as growth inhibition measured after 48 hrs by MTT assay. Format: toxicity, cell-based, U-87MG ATCC. The method in brief: (§1)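 Cells kept in DMEM with 10% FBS, 2 mM L-glutamine, penicillin/streptomycin, 37 °C, 5% CO₂. Seeded ~5,000 cells/well, 1 day, then exposed to compound at 0.1-500 µM for 48 h. MTT 0.5% (w/v) added for 4 h, formazan dissolved in DMSO/ethanol 1:1, absorbance read. Triplicates, as % of untreated control. GI50 from concentration-response curves.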

Data set [4] can be described thus: Cytotoxicity against human MCF7 cells assessed as growth inhibition measured after 48 hrs by MTT assay. Type of data set: toxicity, cell-based. The essentials:
as §1
For orientation: Tetrazolium dyes change colour on reduction, which living cells bring about.

The nature of data set [5]: Hepatotoxicity against human HepG2 cells assessed as growth inhibition measured after 48 hrs by MTT assay. Type of data set: toxicity, cell-based. The essentials: as §1
Data set [6] deals with Cholinesterase (Equus caballus) (UniProt P81908). Nature of the data set: Inhibition of horse serum BChE at 10 uM pretreated for 20 mins followed by butyrylthiocholine iodide substrate addition measured for 5 mins by Ellman's method relative to control. The method in brief:
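Ellman colorimetric assay. BChE (0.9 U/mL stock in 0.1 M PB pH 8.0) with DTNB (3.3 mM stock in pH 7.0 PB plus NaHCO₃) and inhibitor (1×10^-4 to 1×10^-9 M, five to seven concentrations; or single 10 µM point) preincubated 20 min at 25 °C. Butyrylthiocholine iodide (0.05 mM stock) then added and absorbance read at 412 nm for 5.0 min. IC50 from nonlinear regression of log response curves, mean of ≥3 independent runs.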

Data set [7] in a line: Neurotoxicity against human SH-SY5Y cells assessed as growth inhibition measured after 48 hrs by MTT assay. Type of data set: toxicity, cell-based. The settings on record: for GI50 at 48 h: SH-SY5Y cells; for growth inhibition (GI): sh-sy5y, 48 h. The essentials:
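SH-SY5Y grown in DMEM/10% FBS, then treated in reduced-serum (2% FBS) medium. Compounds from 20 mM DMSO stock, tested at 0.1-1000 µM for 48 h after 1-day attachment at ~5,000 cells/well. MTT 4 h, DMSO/ethanol solubilization, absorbance. Triplicate wells, % of untreated control. GI50 from dose-response.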

For data set [8], the target named is Cholinesterase (Homo sapiens, UniProt P06276). Nature of the data set: Inhibition of human BChE pretreated for 20 mins followed by butyrylthiocholine iodide substrate addition measured for 5 mins by Ellman's method. The essentials:
(§2)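 Ellman colorimetric assay with DTNB (3.3 mM stock, pH 7.0 PB). Test compound (five to seven concentrations, 1×10^-4 to 1×10^-9 M; or single 10 µM point) preincubated with enzyme 20 min at 25 °C in 0.1 M PB pH 8.0. Rate followed at 412 nm for 5.0 min after adding thiocholine substrate (0.05 mM). IC50 by nonlinear regression, mean of ≥3 independent determinations.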

A short description of data set [9]: Neuroprotective activity against NMDA-induced toxicity in human SH-SY5Y cells assessed as cell viability at 5 uM incubated for 48 hrs by MTT assay relative to control. Type of data set: functional. The settings on record: read-out: Activity. The essentials:
(§3)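 SH-SY5Y in DMEM with 2% FBS, seeded ~5,000 cells/well and grown 1 day. Co-exposed 48 h at 37 °C to NMDA (250 µM final) plus test compound. MTT (0.5% w/v) added for 4 h, formazan dissolved in DMSO/ethanol 1:1, absorbance read. Triplicates as % of untreated control, mean ± SEM; one-way ANOVA with Dunnett's test.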

Data set [10] has as its target T2, Acetylcholinesterase (Homo sapiens, UniProt P22303). Nature of the data set: Inhibition of human AChE pretreated for 20 mins followed by acetylthiocholine iodide substrate addition measured for 5 mins by Ellman's method. The essentials: as §2
The target in data set [11] is T1, Cholinesterase. Nature of the data set: Stability assessed as horse serum BChE mediated compound hydrolysis at 300 x 10^-6M at pH 8 measured every 5 mins for 1 hr by UV-Vis spectra analysis. Format: ADME. The settings on record: buffer, pH 8, 1 h, 300 µM.
In a further data set the test system is SH-SY5Y. Nature of the data set: Neuroprotective activity against NMDA-induced toxicity in human SH-SY5Y cells assessed as increase in cell viability at 0.5 uM incubated for 48 hrs by MTT assay. Type of data set: functional, cell-based. The essentials:
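SH-SY5Y at ~5,000 cells/well in reduced-serum (2% FBS) medium co-exposed 48 h at 37 °C to NMDA (250 µM final) and compound. Viability by MTT, as % of NMDA-untreated cells. Mean ± SEM; one-way ANOVA with Dunnett's test, P < 0.05 significant.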

Data set [12] in a line: Neuroprotective activity against NMDA-induced toxicity in human SH-SY5Y cells assessed as cell viability at 0.5 uM incubated for 48 hrs by MTT assay relative to control. Format: functional. The settings on record: read-out: Activity. The method in brief: as §3
For data set [13], the target named is T2, Acetylcholinesterase. Nature of the data set: Inhibition of human AChE at 10 uM pretreated for 20 mins followed by acetylthiocholine iodide substrate addition measured for 5 mins by Ellman's method relative to control. The essentials: as §2
Data set [14] has as its target T1, Cholinesterase. Nature of the data set: Competitive inhibition of horse serum BChE in presence of varying levels of butyrylthiocholine iodide substrate by Lineweaver-burk plot method. The essentials:
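Lineweaver-Burk fit (1/v vs 1/[S]) using fixed enzyme at 0.09 U×mL^-1, substrate varied 25−250 µM, run without inhibitor and with inhibitor at four concentrations spanning 0.5-5.0 nM.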

In data set [15] the target is T1, Cholinesterase. Nature of the data set: Stability assessed as horse serum BChE mediated compound hydrolysis at 300 x 10^-7M at pH 8 measured every 5 mins for 1 hr by UV-Vis spectra analysis. Format: ADME. The settings on record: buffer, pH 8, 1 h, 30 µM.

Chain of Cholinesterase (Homo sapiens, UniProt P06276) (P06276 whole entry): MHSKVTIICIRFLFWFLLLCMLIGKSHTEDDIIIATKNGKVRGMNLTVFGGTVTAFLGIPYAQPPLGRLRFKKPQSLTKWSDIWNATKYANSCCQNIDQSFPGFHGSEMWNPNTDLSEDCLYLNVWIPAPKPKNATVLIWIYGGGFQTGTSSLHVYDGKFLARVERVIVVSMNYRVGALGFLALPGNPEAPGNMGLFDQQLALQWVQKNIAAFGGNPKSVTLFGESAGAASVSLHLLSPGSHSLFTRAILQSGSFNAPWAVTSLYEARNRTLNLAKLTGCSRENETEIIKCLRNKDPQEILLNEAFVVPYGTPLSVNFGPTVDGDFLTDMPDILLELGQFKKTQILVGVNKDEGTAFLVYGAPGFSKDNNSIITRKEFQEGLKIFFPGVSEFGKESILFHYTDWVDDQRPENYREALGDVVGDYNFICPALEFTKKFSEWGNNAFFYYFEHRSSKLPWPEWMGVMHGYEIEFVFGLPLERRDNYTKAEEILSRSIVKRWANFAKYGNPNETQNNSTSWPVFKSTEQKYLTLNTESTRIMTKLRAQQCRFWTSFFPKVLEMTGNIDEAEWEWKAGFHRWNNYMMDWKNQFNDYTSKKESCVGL
T2 sequence (P22303 whole entry): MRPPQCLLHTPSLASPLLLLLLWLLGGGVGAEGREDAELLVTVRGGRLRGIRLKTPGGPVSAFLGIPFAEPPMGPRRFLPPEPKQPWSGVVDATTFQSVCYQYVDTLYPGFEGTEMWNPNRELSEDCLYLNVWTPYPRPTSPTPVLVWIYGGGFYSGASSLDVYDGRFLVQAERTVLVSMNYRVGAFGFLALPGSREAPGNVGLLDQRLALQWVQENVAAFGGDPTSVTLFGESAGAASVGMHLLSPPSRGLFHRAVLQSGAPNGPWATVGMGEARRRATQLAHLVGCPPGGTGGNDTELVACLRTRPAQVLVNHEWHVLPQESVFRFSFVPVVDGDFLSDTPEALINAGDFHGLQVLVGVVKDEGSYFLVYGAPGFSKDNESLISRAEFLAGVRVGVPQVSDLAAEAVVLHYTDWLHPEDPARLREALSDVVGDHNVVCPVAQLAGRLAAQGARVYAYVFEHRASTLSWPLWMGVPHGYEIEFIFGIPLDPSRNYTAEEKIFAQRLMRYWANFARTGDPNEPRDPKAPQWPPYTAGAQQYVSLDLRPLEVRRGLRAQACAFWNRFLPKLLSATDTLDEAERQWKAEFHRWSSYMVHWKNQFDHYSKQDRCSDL
Chain of Cholinesterase (Equus caballus) (P81908 whole entry): as the sequence (P81908 whole entry) above

Take `Cc1ccc(CCn2c3c(c4ccccc42)C(=O)NCCC3)cc1`: at Cholinesterase [1], the IC50 worked out at 68.2 µM.

Consider `O=C1NCCCc2c1c1ccccc1n2CCc1ccc(Cl)cc1`, for which the 50% inhibitory concentration (IC50) on Cholinesterase [1] turned out to be 1.9 µM.

Regarding `CCOC(=O)CCCn1c2c(c3ccccc31)C(=O)NCCC2`, the IC50 on Acetylcholinesterase [2] is 60 µM; on Cholinesterase [1] it was 25.7 µM.

As to `O=c1[nH]cc(F)c(=O)[nH]1` [FLUOROURACIL], the concentration for 50% growth inhibition (GI50) at 48 h was determined as 13 µM in data set [3], 4.5 µM in data set [4] and 7 µM in data set [5].

With `CN1CCCc2c(c3ccccc3n2CCc2ccccc2)C1=O`, the inhibition in data set [6] stood at 10%. For the same compound, the half-maximal inhibitory concentration (IC50) at Acetylcholinesterase [2] worked out at 44.8 µM.

Turning to `O=C1NCCCc2c1c1ccccc1n2CCc1ccccc1`, the GI50 at 48 h in [3] came to 288 µM; in data set [7] it was 138 µM; in data set [4] it was 170 µM; in data set [5], 120 µM. For the same compound, the “growth inhibition (GI)” value in data set [7] is “Dose-dependent effect”. For the same compound, the IC50 on Cholinesterase [8] came to 13 nM; at Acetylcholinesterase [2], 20 µM; at Acetylcholinesterase [10], 12.6 µM; at Cholinesterase [1] it was 0.024 µM. In addition, the viability at 5 µM in [9] worked out at 76.9%. For the same compound, the Stability result at Cholinesterase [11] is “Stable”. Also, the result in the data set with SH-SY5Y was Active.

As for `O=C1NCCCc2c1c1ccccc1n2CCCc1ccccc1`, the inhibition in [6] is 20%.

Take `CC(C)CCn1c2c(c3ccccc31)C(=O)NCCC2`: the values for the concentration for half-maximal inhibition (IC50) on Acetylcholinesterase [2] and on Cholinesterase [1] were 100 µM and 22.3 µM, respectively.

Turning to `O=C1NCCCc2c1c1ccccc1n2CCc1cccc(Cl)c1`, the IC50 on Cholinesterase [1] is 0.065 µM.

Consider `O=C1CCCc2c1c1ccccc1n2CCc1ccccc1`, for which the IC50 on Acetylcholinesterase [2] and on Cholinesterase [1] was 10 µM throughout.

In the case of `O=C1NCCCc2c1c1cc(F)ccc1n2CCc1ccccc1`, on Cholinesterase [1], the 50% inhibitory concentration (IC50) is 0.028 µM.

As to `O/N=C1\CCCc2c1c1ccccc1n2CCc1ccccc1`, in [6], the inhibition worked out at 5%.

Consider `Cl.c1ccc(CCn2c3c(c4ccccc42)CNCCC3)cc1`, for which the GI50 at 48 h in data set [3] amounted to 41 µM; in data set [7] it was 5.6 µM; in data set [4], 28 µM; in data set [5], 25 µM. Also, the “growth inhibition (GI)” value in data set [7] is listed as “Dose-dependent effect”. Moreover, the viability at 0.5 µM in [12] was 76%. The IC50 on Cholinesterase [1] was found to be 1.14 µM.

On to `O=C1NCCCc2c1c1ccccc1n2CCc1ccc(F)cc1`, for which the concentration for 50% growth inhibition (GI50) at 48 h in data set [3] is more than 500 µM; in [7], 251 µM; in data set [4], more than 500 µM; in data set [5] it was 230 µM. For the same compound, the “growth inhibition (GI)” value in data set [7] is listed as “Dose-dependent effect”. For the same compound, the 50% inhibitory concentration (IC50) at Cholinesterase [8] came out at 5000 nM; at Acetylcholinesterase [10] it was 10 µM; on Cholinesterase [1] it was 0.23 µM. For the same compound, the viability at 5 µM in [9] turned out to be 76.6%.

Take `O=C1NCCCc2c1c1ccccc1n2Cc1ccccc1`: in data set [6], the inhibition is 25%.

`CCCNC(=O)c1cn(CCc2ccccc2)c2ccccc12`: the figures for the IC50 at Acetylcholinesterase [2] and on Cholinesterase [1] were 10.3 µM and 12.6 µM, respectively.

As for `O=C1NCCCc2c1c1ccccc1n2CCc1cccc(F)c1`, the 50% growth inhibitory concentration (GI50) at 48 h in [3] was 162 µM; in data set [7], 2.61 µM; in [4] it was 162 µM; in data set [5], 159 µM. Further, the “growth inhibition (GI)” value in [7] is listed as “Dose-dependent effect”. Further, the inhibition at Acetylcholinesterase [13] came out at 6%. Further, the IC50 stood at 1.8 nM on Cholinesterase [8] and 0.0015 µM at Cholinesterase [1]. In addition, in [12], the viability at 0.5 µM came out at 70%. In addition, the inhibition constant Ki on Cholinesterase [14] was determined as 0.7 nM.

For the compound `O=C1CCCc2c(c3ccccc3n2CCc2ccccc2)N1`, the Stability entry on Cholinesterase [15] is listed as “Stable”. Moreover, the inhibition in data set [6] was determined as 25%.

For `CC12CC3CC(C)(C1)CC(N)(C3)C2` [MEMANTINE], in data set [7], the 50% growth inhibitory concentration (GI50) at 48 h stood at 145 µM and the “growth inhibition (GI)” value is listed as “Dose-dependent effect”. Also, the viability at 5 µM in data set [9] worked out at 68%.

For the compound `CCOC(=O)NCCCn1c2c(c3ccccc31)C(=O)NCCC2`, the concentration for half-maximal inhibition (IC50) stood at 110 µM on Acetylcholinesterase [2] and 15 µM on Cholinesterase [1].

As for `CC(=O)OCCCCn1c2c(c3ccccc31)C(=O)NCCC2`, on Cholinesterase [1], the IC50 was determined as 10.7 µM.

By IC50 is commonly meant the point on the concentration scale where inhibition reaches its midpoint. The GI50 is the concentration giving 50% growth inhibition. As usually defined, the inhibition is the relative decrease from the control value, in per cent. In general, Ki refers to the equilibrium dissociation constant of an inhibitor or competing ligand from its target.
